Laboratory results as given in ChEMBL document CHEMBL4396914, “Discovery of new azoles with potent activity against Candida spp. and Candida albicans biofilms through virtual screening” (Eur J Med Chem, 2019).
≈ marks a conversion by molar mass, not a printed value.

How the values were obtained:
Candida parapsilosis = experiment: Antifungal activity against azole-susceptible Candida parapsilosis ATCC 90018 assessed as reduction in fungal growth incubated for 48 hrs by broth microdilution method; format: functional; details: Lodderomyces parapsilosis, ATCC 90018, 48 h
Procedure, shortened: (§1)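 CLSI broth microdilution in RPMI 1640 with MOPS at pH 7.0. Inoculum taken from 24-h Sabouraud subcultures, final 0.5-2.5×10^3 cfu/ml. Compounds in DMSO, twofold series 1024-0.125 µg/ml final. Incubated 48 h at 35 °C. MIC is the lowest concentration giving complete inhibition of visible growth. Fluconazole served as the reference.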

Pichia kudriavzevii = experiment: Antifungal activity against azole-susceptible Candida krusei ATCC 6258 assessed as reduction in fungal growth incubated for 48 hrs by broth microdilution method; format: functional; details: ATCC 6258, 48 h; procedure, shortened: as §1
Candida albicans [1] = experiment: Antifungal activity against azole-susceptible Candida albicans ATCC 90028 assessed as reduction in fungal growth incubated for 48 hrs by broth microdilution method; format: functional; details: ATCC 90028, 48 h; procedure, shortened: as §1
Candida albicans [2] = experiment: Disruption of Candida albicans SC5314 pre-formed mature biofilm assessed as reduction in biofilm biomass incubated for 24 hrs by spectrophotometry; format: functional
Procedure, shortened: (§2)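 C. albicans SC5314 biofilms grown on a 96-peg lid (Calgary device, MBEC protocol) from 10^6 cfu/ml inoculum for 24 h at 37 °C. Pegs rinsed in 0.9% saline, then challenged 24 h at 35 °C with twofold dilutions, 512-0.5 µg/ml. MBIC: no well turbidity by visual inspection. MBEC: pegs sonicated into RPMI/2% glucose, regrowth overnight, OD 550 nm plus visual turbidity.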

Candida tropicalis = experiment: Antifungal activity against azole-resistant Candida tropicalis assessed as reduction in fungal growth incubated for 48 hrs by broth microdilution method; format: functional
Procedure, shortened: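 CLSI broth microdilution in RPMI 1640 (glutamine, no bicarbonate) buffered to pH 7.0 with MOPS. Azole-resistant clinical C. tropicalis isolate, stored at -80 °C in glycerol, subcultured twice on Sabouraud dextrose agar. Inoculum from 24-h subcultures, final 0.5 to 2.5×10^3 cfu/ml. Compounds in DMSO, twofold final 1024–0.125 µg/ml. Incubated 35 °C, 48 h. MIC = lowest concentration fully inhibiting visible growth.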

Candida albicans [3] = experiment: Antibiofilm activity against Candida albicans SC5314 assessed as inhibition of biofilm formation by turbidity based visual inspection method; format: functional; procedure, shortened: as §2
Candida albicans [4] = experiment: Antifungal activity against Candida albicans by broth dilution assay; format: functional; procedure, shortened: as §1
[5] = Cytotoxicity against human U937 cells assessed as cell viability at >= 8 ug/ml incubated for 24 to 48 hrs by MTT assay; format: cell-based, U-937; details: read-out: Activity
Procedure, shortened: (§3)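 MTT assay on U937 monocytic cells, 4×10³ cells/well, in RPMI-1640 with 10% FBS. Eight concentrations, 0.125-32 µg/ml, DMSO ≤0.32% v/v, each in triplicate. Exposure 24 or 48 h at 37 °C, 5% CO₂, then MTT for 4 h. Formazan dissolved in SDS/DMF, absorbance read at 570 nm. Viability calculated relative to untreated cells.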

U-937 = experiment: Cytotoxicity against human U937 cells assessed as cell viability at 0.125 to 32 ug/ml incubated for 24 to 48 hrs by MTT assay; format: cell-based; procedure, shortened: as §3

| Compound | MIC (Candida parapsilosis) [µg/mL] | MIC (Pichia kudriavzevii) [µg/mL] | MIC (Candida albicans [1]) [µg/mL] | MIC (Candida albicans [4]) [µg/mL] | MBEC (Candida albicans [2]) [µg/mL] | MIC (Candida tropicalis) [µg/mL] | MBIC (Candida albicans [3]) [µg/mL] | viability [5] [%] | Activity (U-937) |
| --- | --- | --- | --- | --- | --- | --- | --- | --- | --- |
| CC(C)(C)c1ccc(C(=O)O/N=C(\Cn2ccnc2)c2ccc(Cl)cc2Cl)cc1 | 4 (≈ 9.3 µM) | 4 (≈ 9.3 µM) | 4 (≈ 9.3 µM) |  | 256 | 64 (≈ 149 µM) | 128 |  |  |
| Cl.O=C(OC(Cn1ccnc1)c1ccc(Cl)cc1Cl)C1CCCCC1 (racemic) | 4 | 32 | 8 |  |  | 16 |  |  |  |
| O=C(O/N=C(\Cn1ccnc1)c1ccc(Cl)cc1Cl)C1CCCCC1 | 64 (≈ 168 µM) | 64 (≈ 168 µM) | 64 (≈ 168 µM) |  |  |  |  |  |  |
| N#Cc1ccc(C(=O)O/N=C(\Cn2ccnc2)c2ccc(Cl)cc2Cl)cc1 | 64 (≈ 160 µM) | 64 (≈ 160 µM) | 128 (≈ 321 µM) |  |  |  |  |  |  |
| O=C(Cn1ccnc1)c1ccc(Cl)cc1Cl | 32 (≈ 125 µM) | 256 (≈ 1000 µM) | 128 (≈ 502 µM) |  |  |  |  |  |  |
| Cl.O=C(O/N=C(\Cn1ccnc1)c1ccc(Cl)cc1Cl)c1cc2ccccc2[nH]1 | 128 | 256 | 128 |  |  | 256 |  |  |  |
| Cl.O=C(O/N=C(\Cn1ccnc1)c1ccc(Cl)cc1Cl)c1ccc(-c2ccc(-c3ccccc3)cc2)cc1 | 128 | 256 | 128 |  |  |  |  |  |  |
| Cl.O=C(OC(Cn1ccnc1)c1ccc(Cl)cc1Cl)c1ccc(-c2ccccc2)cc1 (racemic) | 0.25 | 1 | 0.25 |  | 256 | 512 | 2 | < 80 |  |
| COc1ccc(C(=O)OC(Cn2ccnc2)c2ccc(Cl)cc2Cl)cc1.Cl (racemic) | 1 | 16 | 2 |  | 256 | 4 | 1 |  |  |
| Cc1ccc(C(=O)O/N=C(\Cn2ccnc2)c2ccc(Cl)cc2Cl)cc1 | 256 (≈ 659 µM) | 256 (≈ 659 µM) | 128 (≈ 330 µM) |  |  |  |  |  |  |
| C[C@@H]1[C@H](O)[C@@H](C)/C=C/C=C/C=C/C=C/C=C/C=C/C=C/[C@H](O[C@@H]2O[C@H](C)[C@@H](O)[C@H](N)[C@@H]2O)C[C@@H]2O[C@](O)(C[C@@H](O)C[C@@H](O)[C@H](O)CC[C@@H](O)C[C@@H](O)CC(=O)O[C@H]1C)C[C@H](O)[C@H]2C(=O)O [AMPHOTERICIN B] |  |  |  |  | 256 |  | 4 |  |  |
| Cl.O=C(OC(Cn1ccnc1)c1ccc(Cl)cc1Cl)c1ccc2ccccc2c1 (racemic) | 1 | 2 | 1 |  | 256 | 1 | 0.5 |  | Non-Toxic |
| Cl.O=C(OC(Cn1ccnc1)c1ccc(Cl)cc1Cl)C1CCCC1 (racemic) | 2 | 16 | 1 |  | >1024 | 8 | 32 |  |  |

Second part, led by results:

| MIC (Candida parapsilosis) [µg/mL] | MIC (Pichia kudriavzevii) [µg/mL] | MIC (Candida albicans [1]) [µg/mL] | MIC (Candida albicans [4]) [µg/mL] | Compound | MBEC (Candida albicans [2]) [µg/mL] | MIC (Candida tropicalis) [µg/mL] | MBIC (Candida albicans [3]) [µg/mL] | viability [5] [%] | Activity (U-937) |
| --- | --- | --- | --- | --- | --- | --- | --- | --- | --- |
| 256 | 256 | 256 |  | Cl.O=C(O/N=C(\Cn1ccnc1)c1ccc(Cl)cc1Cl)c1ccc2ccccc2c1 |  |  |  |  |  |
| 32 | 64 | 32 |  | Cl.O=C(O/N=C(\Cn1ccnc1)c1ccc(Cl)cc1Cl)c1ccc(Cl)cc1 |  |  |  |  |  |
| 128 | 256 | 128 | 300 | Cl.O=C(OC(Cn1ccnc1)c1ccc(Cl)cc1Cl)c1ccc(Cl)cc1Cl (racemic) |  |  |  |  |  |
| 8 | 32 | 16 |  | Cl.O=C(CCC(=O)c1ccccc1)OC(Cn1ccnc1)c1ccc(Cl)cc1Cl (racemic) |  |  |  |  |  |
| 128 | 256 | 128 | 10 | CC(C)(C)c1ccc(C(=O)OC(Cn2ccnc2)c2ccc(Cl)cc2Cl)cc1.Cl (racemic) |  |  |  |  |  |
| 256 | 256 | 128 |  | Cl.O=C(O/N=C(\Cn1ccnc1)c1ccc(Cl)cc1Cl)c1ccc2ccccc2n1 |  |  |  |  |  |
| 16 | 32 | 16 |  | CC(C)c1ccc(C(=O)O/N=C(\Cn2ccnc2)c2ccc(Cl)cc2Cl)cc1.Cl |  |  |  |  |  |
| 256 | 256 | 256 |  | Cl.O=C(OC(Cn1ccnc1)c1ccc(Cl)cc1Cl)c1ccc(C(F)(F)F)cc1 (racemic) |  |  |  |  |  |
| 16 | 128 | 8 |  | CC(C)(C)OC(=O)NCCCC(=O)OC(Cn1ccnc1)c1ccc(Cl)cc1Cl.Cl (racemic) |  |  |  |  |  |
